Measurements from the array DNA melting data of Ke et al. (doi:10.1101/2024.01.08.574731).

How the values were obtained:
[1] = melting temperature; fluorescence melt of hairpins on a sequencing array, two-state fit, raised by 9.35 °C to match UV melts; conditions: sodium 0.088 M
Outline: (§1)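 Folding enthalpy and melting temperature were estimated with bootstrapped two-state fits and combined across four replicates by inverse-variance weighting, with fitted temperatures raised by 9.35 °C to match UV melts. The data were Cy3 fluorescence of library hairpins, with annealed Cy3 and quencher oligos, on a sequenced MiSeq flow cell in 50 mM Na-HEPES pH 8.0, 25 mM NaCl, imaged in 2.5 °C steps up to 60 °C and normalised to pre-quench Cy3 and control constructs.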

[2] = folding enthalpy; higher = less favourable; fluorescence melt of hairpins on a sequencing array, two-state fit; conditions: sodium 0.088 M
Outline: as §1

| Sequence | Tm [1] [°C] | folding enthalpy [2] [kcal/mol] |
| --- | --- | --- |
| TCACGGAAACGTGA (((((....))))) | 50.9 | -19.9 |
| TCCCGGAAACGGGA (((((....))))) | 60.7 | -19.7 |
| TCCGAGAAATCGGA (((((....))))) | 46.4 | -19.6 |
| TCCGGGAAACCGGA (((((....))))) | 53.2 | -20.2 |
| TCCGTGAAAACGGA (((((....))))) | 53.8 | -18 |
| TCCTCGAAAGAGGA (((((....))))) | 52.7 | -17.6 |
| TCGAGGAAACTCGA (((((....))))) | 48 | -18.8 |
| TCGCAGAAATGCGA (((((....))))) | 54.4 | -17.1 |
| TCTTGGAAACAAGA (((((....))))) | 35.7 | -11.1 |
| TGCTGGAAACAGCA (((((....))))) | 53.1 | -19.4 |
| TGCTTGAAAAAGCA (((((....))))) | 47.9 | -8.9 |
| TGGATGAAAATCCA (((((....))))) | 46.1 | -17.8 |
| TGTGGGAAACCACA (((((....))))) | 49.6 | -20.5 |
| TTACCGAAAGGTAA (((((....))))) | 50.4 | -16.7 |
| TTCTGGAAACAGAA (((((....))))) | 35.4 | -15.6 |
| TTGCGGAAACGCAA (((((....))))) | 57.6 | -18.1 |
| TTGGAGAAATCCAA (((((....))))) | 35.5 | -11.1 |
| TTGGGGAAACCCAA (((((....))))) | 43.4 | -17.4 |
| TTGTCGAAAGACAA (((((....))))) | 55 | -18.1 |
| TTTACGAAAGTAAA (((((....))))) | 42.7 | -13.5 |
| TTTCAGAAATGAAA (((((....))))) | 18 | -5.49 |
